Laboratory results taken from ChEMBL document CHEMBL4390651, “Indole based antimalarial compounds targeting the melatonin pathway: Their design, synthesis and biological evaluation” (Eur J Med Chem, 2019).
Calls of active or inactive are those of the source. The rule behind the calls is not given here.

How the values were obtained:
Plasmodium falciparum [1] = assay: Antimalarial activity against Plasmodium falciparum 3D7 infected in human erythrocytes assessed as reduction in [3H]hypoxanthine incorporation pretreated for 24 hrs followed by [3H]hypoxanthine addition and measured after 48 hrs by scintillation counting method
Plasmodium falciparum [2] = assay: Antimalarial activity against trophozoite stage of Plasmodium falciparum 3D7 infected in human erythrocytes assessed as parasite survival level at 10 uM incubated for 48 hrs by Giemsa staining-based microscopic analysis (reference value: 43.65 +/- 5.16%); type: functional; conditions: 3D7, 48 h
[3] = Stability of the compound in phosphate buffer at pH 7.4 assessed as compound remaining at 1 mg/ml incubated for 0 to 24 hrs by HPLC analysis relative to control; type: physicochemical; conditions: phosphate buffer, read-out: Stability
In short: (§1)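 Compound stock in acetonitrile was added to 1.0 mL of fresh 0.01 N HCl (pH 2.0) or phosphate buffer (pH 7.4), held at 37 °C, and the amount remaining was measured by HPLC at intervals from 0 to 24 h.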

[4] = Stability of the compound in 0.01 N HCL at pH 2.0 assessed as compound remaining at 1 mg/ml incubated for 0 to 24 hrs by HPLC analysis relative to control; type: physicochemical
In short: as §1

Plasmodium falciparum [5] = assay: Antimalarial activity against trophozoite stage of Plasmodium falciparum 3D7 infected in human erythrocytes assessed as parasite survival level at 10 uM measured immediately at 0 hrs by Giemsa staining-based microscopic analysis (reference value: 3.55 +/- 5.02%); type: functional; conditions: 3D7, 0 h
Plasmodium falciparum [6] = assay: Antimalarial activity against schizont stage of Plasmodium falciparum 3D7 infected in human erythrocytes assessed as parasite survival level at 10 uM measured immediately at 0 hrs by Giemsa staining-based microscopic analysis (reference value: 0%); type: functional; conditions: 3D7, 0 h
Plasmodium falciparum [7] = assay: Antimalarial activity against ring stage of Plasmodium falciparum 3D7 infected in human erythrocytes assessed as parasite survival level at 10 uM incubated for 48 hrs by Giemsa staining-based microscopic analysis (reference value: 51.3 +/- 1.83%); type: functional; conditions: 3D7, 48 h
Plasmodium falciparum [8] = assay: Antimalarial activity against ring stage of Plasmodium falciparum 3D7 infected in human erythrocytes assessed as parasite survival level at 10 uM measured immediately at 0 hrs by Giemsa staining-based microscopic analysis (reference value: 96.4 +/- 5.09%); type: functional; conditions: 3D7, 0 h
Plasmodium falciparum [9] = assay: Antimalarial activity against chloroquine resistant Plasmodium falciparum RKL9 infected in human erythrocytes assessed as reduction in parasitemia incubated for 0 to 48 hrs by Giemsa staining-based microscopic analysis; type: functional, organism-based
In short: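 Sorbitol-synchronized ring-stage culture at 1% parasitemia, 5% hematocrit in human O+ erythrocytes (RPMI 1640, 0.5% albumax, hypoxanthine, gentamicin; 37 °C, 5% CO2/5% O2/90% N2). Compounds at […] for 48 h. Parasitemia counted on Giemsa-stained smears at 0 and 48 h. DMSO control. Mean of three independent experiments ±SD.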

Plasmodium falciparum [10] = assay: Antimalarial activity against schizont stage of Plasmodium falciparum 3D7 infected in human erythrocytes assessed as parasite survival level at 10 uM incubated for 48 hrs by Giemsa staining-based microscopic analysis (reference value: 5 +/- 7.07%); type: functional; conditions: 3D7, 48 h
Plasmodium falciparum [11] = assay: Antimalarial activity against synchronized ring stage of Plasmodium falciparum 3D7 infected in human erythrocytes assessed as inhibition of parasite growth incubated for 48 hrs by Giemsa staining-based microscopic analysis; type: functional, organism-based; conditions: 3D7, 48 h
In short: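 Sorbitol-synchronized ring-stage 3D7 in human O+ erythrocytes was exposed to four concentrations (1, 5, 10 and 20) for 48 h. Parasitemia was counted on Giemsa smears and IC50 taken from the dose-response curve. Mean ± SD of three independent experiments.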

Plasmodium falciparum [12] = assay: Antimalarial activity against synchronized ring stage of Plasmodium falciparum 3D7 infected in human erythrocytes assessed as inhibition of parasite growth at 10 uM incubated for 0 to 48 hrs by Giemsa staining-based microscopic analysis; type: functional
In short: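 3D7 was sorbitol-synchronized to ring stage at 1% parasitemia, cultured in human O+ erythrocytes (5% hematocrit, RPMI 1640/albumax, 37 °C, low-O2 gas), and exposed for 48 h, with DMSO as control. Giemsa smears at 0, 12, 24, 36 and 48 h gave parasitemia and stage morphology. Mean ± SD of three independent experiments.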

Plasmodium falciparum [13] = assay: Antimalarial activity against Plasmodium falciparum 3D7 ring stage synchronized forms infected in human erythrocytes assessed as inhibition of parasite proliferation at 5 uM incubated for 48 hrs by Giemsa-staining method; type: functional; conditions: 3D7, 48 h
In short: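 P. falciparum 3D7 grown in human O+ erythrocytes at 5% hematocrit in RPMI 1640 with NaHCO3, albumax, gentamicin and hypoxanthine, at 37 °C under 90% N2/5% CO2/5% O2. Single-concentration screen read as % inhibition of parasite proliferation. Mean of three experiments, each in triplicate.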

Plasmodium falciparum [14] = assay: (§2) Antimalarial activity against ring stage of Plasmodium falciparum infected in human erythrocytes assessed as protection against melatonin-induced parasite synchronization by measuring parasitemia 5 uM incubated for 48 hrs by Giemsa staining-based microscopic analysis (reference value: 11.80 +/- 9.19%); type: functional
Plasmodium falciparum [15] = assay: (§3) Antimalarial activity against schizont stage of Plasmodium falciparum infected in human erythrocytes assessed as protection against melatonin-induced parasite synchronization by measuring parasitemia 1 uM incubated for 48 hrs by Giemsa staining-based microscopic analysis (reference value: 0%); type: functional
[16] = molecular target: Melatonin receptor type 1A (Homo sapiens) (UniProt P48039); assay: Inhibition of human MTNR1 receptor at 500 nM using TMB as substrate preincubated for 1 hr followed by substrate addition by ELISA relative to control
Melatonin receptor type 1A (Homo sapiens), sequence (P48039 whole entry): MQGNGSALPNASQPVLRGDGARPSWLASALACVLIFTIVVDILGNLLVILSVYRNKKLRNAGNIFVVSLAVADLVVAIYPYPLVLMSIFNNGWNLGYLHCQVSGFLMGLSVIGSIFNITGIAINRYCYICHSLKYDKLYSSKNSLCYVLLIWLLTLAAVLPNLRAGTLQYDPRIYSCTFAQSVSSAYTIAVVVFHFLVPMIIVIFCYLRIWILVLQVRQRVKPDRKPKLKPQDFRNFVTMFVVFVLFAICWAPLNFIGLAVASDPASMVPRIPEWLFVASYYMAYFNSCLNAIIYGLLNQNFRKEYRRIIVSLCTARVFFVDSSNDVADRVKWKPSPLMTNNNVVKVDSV
In short: (§4)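 ELISA kit format: compounds incubated 1 h with MTNR1 receptor (5 ng/mL), melatonin as control. TMB substrate, stop solution, OD read at 450 nm; expressed as % inhibition.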

Plasmodium falciparum [17] = assay: as §2, with “against troph” for “against ring”, “parasitemia 1” for “parasitemia 5”, “value: 88.20” for “value: 11.80”; type: functional
Plasmodium falciparum [18] = assay: as §3, with “mixed” for “schizont”, “parasitemia at” for “parasitemia”, “measured immediately at 0” for “incubated for 48”, “1.05 +/- 0.07%)” for “0%)”; type: functional
Plasmodium falciparum [19] = assay: (§5) Antimalarial activity against mixed stage of Plasmodium falciparum infected in human erythrocytes assessed as protection against melatonin-induced parasite synchronization by measuring parasitemia at 5 uM measured immediately at 0 hrs by Giemsa staining-based microscopic analysis (reference value: 1.05 +/- 0.07%); type: functional
Plasmodium falciparum [20] = assay: Antimalarial activity against schizont stage of Plasmodium falciparum infected in human erythrocytes assessed as protection against melatonin-induced parasite synchronization by measuring parasitemia 5 uM incubated for 48 hrs by Giemsa staining-based microscopic analysis (reference value: 0%); type: functional
[21] = molecular target: Melatonin receptor type 1A (Homo sapiens) (UniProt P48039); assay: Inhibition of human MTNR1 receptor at 5 uM using TMB as substrate preincubated for 1 hr followed by substrate addition by ELISA relative to control
In short: as §4

Plasmodium falciparum [22] = assay: as §3, with “measured immediately” for “incubated for 48 hrs”, “23.25 +/- 0.35%)” for “0%)”; type: functional
Plasmodium falciparum [23] = assay: as §2, with “1” for “5”; type: functional
Plasmodium falciparum [24] = assay: as §2, with “against mixed” for “against ring”, “parasitemia at” for “parasitemia”, “value: 4.76” for “value: 11.80”, “+/- 0.61%)” for “+/- 9.19%)”; type: functional
Plasmodium falciparum [25] = assay: as §5, with “schizont” for “mixed”, “parasitemia” for “parasitemia at”, “immediately” for “immediately at 0 hrs”, “23.25” for “1.05”, “0.35%)” for “0.07%)”; type: functional
Plasmodium falciparum [26] = assay: as §5, with “troph” for “mixed”, “1” for “at 5”, “immediately” for “immediately at 0 hrs”, “52.50” for “1.05”, “0.70%)” for “0.07%)”; type: functional
Plasmodium falciparum [27] = assay: as §3, with “mixed” for “schizont”, “parasitemia at” for “parasitemia”, “4.76 +/- 0.61%)” for “0%)”; type: functional
Plasmodium falciparum [28] = assay: as §5, with “troph” for “mixed”, “parasitemia” for “parasitemia at”, “immediately” for “immediately at 0 hrs”, “52.50” for “1.05”, “0.70%)” for “0.07%)”; type: functional
Plasmodium falciparum [29] = assay: as §5, with “ring” for “mixed”, “parasitemia” for “parasitemia at”, “immediately” for “immediately at 0 hrs”, “23.90” for “1.05”, “0.84%)” for “0.07%)”; type: functional
Plasmodium falciparum [30] = assay: as §2, with “against troph” for “against ring”, “value: 88.20” for “value: 11.80”; type: functional
Plasmodium falciparum [31] = assay: as §5, with “ring” for “mixed”, “1” for “at 5”, “immediately” for “immediately at 0 hrs”, “23.90” for “1.05”, “0.84%)” for “0.07%)”; type: functional

`CC(C)=C[C@H]1C[C@@](C)(/C=C/c2[nH]c3ccccc3c2CCN(C)C)n2c1c(CCN(C)C)c1ccccc12` gave an IC50 (Plasmodium falciparum [1]) of 150 to 1420 nM.

In the case of `C/N=C(\c1[nH]c2ccccc2c1CCNC(=O)OC)c1c(F)cccc1F`, the survival at 10 µM (Plasmodium falciparum [2]) is reported as 27.5%, the remaining at 1 mg/ml [3] is reported as 95% and the remaining at 1 mg/ml ([4]; 0.01 N HCl, read-out: Stability) is reported as 90%. The survival at 10 µM (Plasmodium falciparum [5]) was 3%, the survival at 10 µM (Plasmodium falciparum [6]) was 2.82% and the survival at 10 µM (Plasmodium falciparum [7]) was 61.2%. The survival at 10 µM (Plasmodium falciparum [8]) was 93%, the inhibition (Plasmodium falciparum [9]) was “Dose dependent effect” and the survival at 10 µM (Plasmodium falciparum [10]) was 11.2%. For the same compound, the IC50 (Plasmodium falciparum [11]) was 730 nM and the “growth inhibition (GI)” value (Plasmodium falciparum [12]) was “Active”.

For `C/N=C(/c1ccc(Cl)cc1)c1[nH]c2ccccc2c1CCNC(=O)OC`, the inhibition at 5 µM (Plasmodium falciparum [13]) was 32%.

`C/N=C(\c1cc(Br)cs1)c1[nH]c2ccccc2c1CCNC(=O)OC` gave an inhibition at 10 µM (Plasmodium falciparum [12]) of 15%.

`COC(=O)NCCc1c(C(=O)c2ccc(Cl)cc2)[nH]c2ccccc12` gave an inhibition at 5 µM (Plasmodium falciparum [13]) of 9%.

Compound `C/N=C(/c1cc(C(F)(F)F)cc(C(F)(F)F)c1)c1[nH]c2ccc(OC)cc2c1CCNC(=O)OC` has an Activity (Plasmodium falciparum [14]) of 27.25%, a survival at 10 µM (Plasmodium falciparum [2]) of 95% and an Activity (Plasmodium falciparum [15]) of 2.9%. The inhibition [16] was 75%, the remaining at 1 mg/ml [3] was 60% and the Stability ([4]; buffer) was “Unstable”. The Activity (Plasmodium falciparum [17]) was 79.1%, the survival at 10 µM (Plasmodium falciparum [5]) was 5% and the Activity (Plasmodium falciparum [18]) was 1.15%. For the same compound, the Activity (Plasmodium falciparum [19]) was 1.1%, the survival at 10 µM (Plasmodium falciparum [6]) was 0% and the Activity (Plasmodium falciparum [20]) was 1.85%. It also gave an inhibition [21] of 85%, an Activity (Plasmodium falciparum [22]) of 22.95% and a survival at 10 µM (Plasmodium falciparum [7]) of 4.95%. It also gave a survival at 10 µM (Plasmodium falciparum [8]) of 95%, an Activity (Plasmodium falciparum [23]) of 18% and an Activity (Plasmodium falciparum [24]) of 1.65%. The Activity (Plasmodium falciparum [25]) was 21.85%, the Activity (Plasmodium falciparum [26]) was 53.8% and the inhibition (Plasmodium falciparum [9]) was “Dose dependent effect”. The Activity (Plasmodium falciparum [27]) was 2.8%, the Activity (Plasmodium falciparum [28]) was 53.25% and the survival at 10 µM (Plasmodium falciparum [10]) was 0%. The IC50 (Plasmodium falciparum [11]) was 740 nM, the Activity (Plasmodium falciparum [29]) was 24.1% and the Activity (Plasmodium falciparum [30]) was 70.9%. The Activity (Plasmodium falciparum [31]) was 24.2% and the “growth inhibition (GI)” value (Plasmodium falciparum [12]) was “Active”.
